Test results published in ChEMBL document CHEMBL4041521, “3-Aroylindoles display antitumor activity in vitro and in vivo: Effects of N1-substituents on biological activity” (Eur J Med Chem, 2017).
Calls of active or inactive are those of the source. The rule behind the calls is not given here.

Legend:
PC-3 [1] = assay: Antitumor activity against human PC3 cells xenografted in athymic nude mouse assessed as tumor growth inhibition at 100 mg/kg, po qd administered daily measured twice per week relative to control; format: functional; conditions: PC-3, po, read-out: TGI
Outline: (§1)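 Male athymic nude mice (5–6 wk) given 1 × 10⁷ PC3 cells s.c.; randomized by tumor size at ~150–350 mm³. Oral dosing daily, vehicle 5% DMSO + 5% Cremophor in D5W. Caliper volumes twice weekly, (length × width²)/2; %TGI = {1-[(Tt/T0)/(Ct/C0)]/1-[C0/Ct]}*100 against vehicle controls.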

Mus musculus [2] = assay: Toxicity in human RPMI8226 cells xenografted in athymic nude mouse assessed as body weight loss at 50 to 100 mg/kg, ip qd measured daily during first week followed by twice per week; format: organism-based; conditions: in vivo
Outline: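 RPMI-8226 xenograft nude mice (male, 5–6 wk) dosed i.p. daily in 5% DMSO + 5% Cremophor in D5W. Body weight measured daily for the first week, then twice weekly.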

PC-3 [3] = assay: Antiproliferative activity against human PC3 cells measured after 48 hrs by sulforhodamine-B assay; format: functional, cell-based; conditions: PC-3, 48 h
Homo sapiens [4] = species: Homo sapiens; assay: Inhibition of HDAC in human PC3 cells assessed as increase in alpha-tubulin acetylation by Western blot analysis; format: cell-based
Outline: (§2)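 PC3 prostate cancer cells treated, then lysed in 20 mM Tris-HCl pH 7.5 with 150 mM NaCl, EDTA/EGTA, phosphatase and protease inhibitors, 0.1% Triton X-100. Lysates spun 13,000 rpm for 30 min, then immunoblotted for acetylated α-tubulin and acetylated histone H3.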

Mus musculus [5] = assay: Toxicity in human PC3 cells xenografted in athymic nude mouse assessed as body weight loss at 100 to 200 mg/kg, po qd administered daily measured daily during first week followed by twice per week; format: organism-based; conditions: in vivo
Outline: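 PC3 xenograft nude mice (male, 5–6 wk) given daily oral drug in 5% DMSO + 5% Cremophor in D5W. Body weight recorded daily in week one, then twice weekly, compared with vehicle group.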

Sus scrofa [6] = species: Sus scrofa; assay: Inhibition of purified porcine tubulin polymerization at 1 to 10 uM measured every 1 min for 30 mins
Histone deacetylase 1 = Histone deacetylase 1 (Homo sapiens, UniProt Q13547); assay: Inhibition of recombinant human HDAC1 using fluorogenic substrate by fluorescence assay
Chain of Histone deacetylase 1 (Q13547 whole entry): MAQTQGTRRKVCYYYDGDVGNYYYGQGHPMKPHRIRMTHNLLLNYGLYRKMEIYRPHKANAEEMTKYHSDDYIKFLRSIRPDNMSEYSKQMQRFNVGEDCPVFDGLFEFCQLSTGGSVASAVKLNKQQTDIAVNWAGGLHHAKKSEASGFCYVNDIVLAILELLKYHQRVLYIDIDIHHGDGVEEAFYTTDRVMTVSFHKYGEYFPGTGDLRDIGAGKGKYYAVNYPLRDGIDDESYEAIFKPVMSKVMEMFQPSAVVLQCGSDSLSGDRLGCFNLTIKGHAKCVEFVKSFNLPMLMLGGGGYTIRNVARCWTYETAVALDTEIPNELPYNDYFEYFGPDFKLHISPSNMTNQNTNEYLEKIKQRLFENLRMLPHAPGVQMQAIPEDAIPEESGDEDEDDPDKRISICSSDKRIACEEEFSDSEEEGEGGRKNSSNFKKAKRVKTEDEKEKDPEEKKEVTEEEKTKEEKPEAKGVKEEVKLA

HCT-116 = assay: Antiproliferative activity against human HCT116 cells measured after 48 hrs by sulforhodamine-B assay; format: functional, cell-based; conditions: HCT-116, 48 h
Histone deacetylase 3 = Histone deacetylase 3 (Homo sapiens, UniProt O15379); assay: Inhibition of recombinant human HDAC3 using fluorogenic substrate by fluorescence assay
Chain of Histone deacetylase 3 (O15379 whole entry): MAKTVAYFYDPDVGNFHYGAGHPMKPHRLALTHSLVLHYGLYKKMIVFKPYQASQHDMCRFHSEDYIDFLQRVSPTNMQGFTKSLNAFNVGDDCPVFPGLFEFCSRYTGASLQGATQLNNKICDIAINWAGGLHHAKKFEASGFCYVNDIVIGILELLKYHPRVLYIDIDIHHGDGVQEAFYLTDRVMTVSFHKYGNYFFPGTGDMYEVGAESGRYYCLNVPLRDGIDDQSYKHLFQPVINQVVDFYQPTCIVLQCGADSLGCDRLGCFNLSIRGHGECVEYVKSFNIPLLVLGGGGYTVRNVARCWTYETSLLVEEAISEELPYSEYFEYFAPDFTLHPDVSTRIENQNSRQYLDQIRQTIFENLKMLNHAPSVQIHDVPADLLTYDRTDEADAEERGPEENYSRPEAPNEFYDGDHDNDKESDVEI

Sus scrofa [7] = species: Sus scrofa; assay: Inhibition of purified porcine tubulin polymerization measured every 1 min for 30 mins
RPMI-8226 [8] = assay: Antitumor activity against human RPMI8226 cells xenografted in athymic nude mouse assessed as tumor growth inhibition at 50 mg/kg, ip qd measured twice per week relative to control; format: functional; conditions: RPMI-8226, ip, read-out: TGI
Outline: (§3)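 Male athymic nude mice (5–6 wk) implanted s.c. with 1 × 10⁷ RPMI-8226 myeloma cells; randomized by tumor size at ~150–350 mm³. Daily i.p. injection, vehicle 5% DMSO + 5% Cremophor in D5W. Tumor volume by calipers twice weekly as (length × width²)/2; %TGI derived from treated vs control volume ratios at time t and time 0.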

PC-3 [9] = assay: Antitumor activity against human PC3 cells xenografted in athymic nude mouse assessed as tumor growth inhibition at 200 mg/kg, po qd administered daily measured twice per week relative to control; format: functional; conditions: PC-3, po, read-out: TGI; outline: as §1
RPMI-8226 [10] = assay: Antitumor activity against human RPMI8226 cells xenografted in ip dosed athymic nude mouse assessed as tumor growth inhibition administered once daily measured twice per week; format: functional, organism-based; outline: as §3
RPMI-8226 [11] = assay: Antitumor activity against human RPMI8226 cells xenografted in athymic nude mouse assessed as tumor growth inhibition at 100 mg/kg, ip qd measured twice per week relative to control; format: functional; conditions: RPMI-8226, ip, read-out: TGI; outline: as §3
Homo sapiens [12] = species: Homo sapiens; assay: Inhibition of HDAC in human PC3 cells assessed as increase in histone-H3 acetylation by Western blot analysis; format: cell-based; outline: as §2
Histone deacetylase 2 = Histone deacetylase 2 (Homo sapiens, UniProt Q92769); assay: Inhibition of recombinant human HDAC2 using fluorogenic substrate by fluorescence assay
Chain of Histone deacetylase 2 (Q92769 whole entry): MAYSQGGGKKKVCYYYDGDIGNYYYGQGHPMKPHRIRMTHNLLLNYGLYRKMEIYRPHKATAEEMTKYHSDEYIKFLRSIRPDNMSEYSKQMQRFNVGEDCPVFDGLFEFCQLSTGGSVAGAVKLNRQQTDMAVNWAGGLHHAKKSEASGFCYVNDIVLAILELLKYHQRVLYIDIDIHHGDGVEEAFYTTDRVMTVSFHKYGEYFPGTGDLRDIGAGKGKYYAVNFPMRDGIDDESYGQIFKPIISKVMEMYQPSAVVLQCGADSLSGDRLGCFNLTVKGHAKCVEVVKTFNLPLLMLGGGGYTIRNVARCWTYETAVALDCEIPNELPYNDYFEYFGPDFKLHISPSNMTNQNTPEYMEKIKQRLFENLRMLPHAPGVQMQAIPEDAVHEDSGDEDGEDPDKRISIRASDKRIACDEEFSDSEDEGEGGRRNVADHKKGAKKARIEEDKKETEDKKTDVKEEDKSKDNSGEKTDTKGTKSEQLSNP

Histone deacetylase 7 = molecular target: T1, Histone deacetylase 7 (Homo sapiens, UniProt Q8WUI4); assay: Inhibition of recombinant human HDAC7 using fluorogenic substrate by fluorescence assay
T1 sequence (Q8WUI4 whole entry): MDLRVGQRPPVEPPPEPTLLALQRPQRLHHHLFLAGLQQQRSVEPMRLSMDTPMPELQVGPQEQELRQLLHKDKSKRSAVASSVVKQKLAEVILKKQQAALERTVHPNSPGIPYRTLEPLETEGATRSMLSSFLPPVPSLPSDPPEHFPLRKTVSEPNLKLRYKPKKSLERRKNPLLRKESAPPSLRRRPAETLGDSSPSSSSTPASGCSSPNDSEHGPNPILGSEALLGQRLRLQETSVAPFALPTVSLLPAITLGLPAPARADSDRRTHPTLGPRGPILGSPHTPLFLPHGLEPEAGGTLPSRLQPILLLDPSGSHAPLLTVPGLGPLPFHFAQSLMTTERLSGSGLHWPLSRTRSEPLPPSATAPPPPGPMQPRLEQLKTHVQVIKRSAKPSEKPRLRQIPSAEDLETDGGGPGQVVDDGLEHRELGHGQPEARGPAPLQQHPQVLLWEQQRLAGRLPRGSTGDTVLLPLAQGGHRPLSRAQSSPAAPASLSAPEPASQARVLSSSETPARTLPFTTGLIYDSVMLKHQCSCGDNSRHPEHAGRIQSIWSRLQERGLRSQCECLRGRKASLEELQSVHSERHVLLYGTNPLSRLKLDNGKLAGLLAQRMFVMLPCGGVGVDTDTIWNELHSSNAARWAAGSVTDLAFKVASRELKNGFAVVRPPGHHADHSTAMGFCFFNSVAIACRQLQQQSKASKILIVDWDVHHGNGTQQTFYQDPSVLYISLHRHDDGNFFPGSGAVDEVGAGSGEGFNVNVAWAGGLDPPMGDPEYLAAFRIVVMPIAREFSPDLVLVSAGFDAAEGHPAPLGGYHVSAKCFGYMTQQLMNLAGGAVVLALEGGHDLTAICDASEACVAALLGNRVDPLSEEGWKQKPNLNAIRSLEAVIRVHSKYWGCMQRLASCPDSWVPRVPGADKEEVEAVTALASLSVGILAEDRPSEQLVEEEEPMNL

Homo sapiens [13] = species: Homo sapiens; assay: Inhibition of HDAC in human PC3 cells assessed as increase in alpha-tubulin acetylation at 0.01 to 10 uM by Western blot analysis; format: cell-based; outline: as §2

Row | Compound | inhibition in vivo at 100 mg/kg (PC-3 [1]) [%] | Activity (Mus musculus [2]) | IC50 (PC-3 [3]) [µM] | alpha-tubulin acetylation increase (Homo sapiens [4]) | Activity (Mus musculus [5]) | inhibition (Sus scrofa [6]) | IC50 (Histone deacetylase 1) [µM] | IC50 (HCT-116) [µM] | IC50 (Histone deacetylase 3; read-out: IC50) [µM] | inhibition (Sus scrofa [7]) | inhibition in vivo at 50 mg/kg (RPMI-8226 [8]) [%] | inhibition in vivo at 200 mg/kg (PC-3 [9]) [%] | TGI (RPMI-8226 [10]) | inhibition in vivo at 100 mg/kg (RPMI-8226 [11]) [%] | inhibition (Homo sapiens [12]) | IC50 (Histone deacetylase 2) [µM] | IC50 (Histone deacetylase 3) | IC50 (Histone deacetylase 7) | inhibition (Homo sapiens [13])
1 | COc1ccc2c(C(=O)c3cc(OC)c(OC)c(OC)c3)cn(Cc3ccc(C(=O)NO)cc3)c2c1 | 24.8 | Non-Toxic | 0.179 | Dose-dependent effect | Non-Toxic | Active | 0.573 | 0.485 | 6.53 | Dose-dependent effect | 35.8 | 68.5 | Dose-dependent effect | 58.2 | Dose-dependent effect | 1.41 | – | – | –
2 | COc1ccc2c(C(=O)c3cc(OC)c(OC)c(OC)c3)cn(S(=O)(=O)c3cccc(/C=C/C(=O)NO)c3)c2c1 | – | – | 0.0331 | – | – | Active | 0.468 | 0.0439 | – | – | – | – | – | – | – | 3.22 | Not Active | Not Active | Active
